Compound activity deposited in PubChem BioAssay by several laboratories.
PAFAH1B2 inh – PAFAH1B2 (human) inhibition; recombinant PAFAH1B2, FP-rhodamine activity probe, fluorescence polarization; inhibition, % at 3.39 µM; actives 1.2% (n = 340,000);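 active = inhibition above the mean of all tested compounds plus 3 SD, cut at about 24% in these data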;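 note: 0% = enzyme with DMSO and 100% = wells lacking PAFAH1B2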
Target sequence (P68402 whole entry, looked up): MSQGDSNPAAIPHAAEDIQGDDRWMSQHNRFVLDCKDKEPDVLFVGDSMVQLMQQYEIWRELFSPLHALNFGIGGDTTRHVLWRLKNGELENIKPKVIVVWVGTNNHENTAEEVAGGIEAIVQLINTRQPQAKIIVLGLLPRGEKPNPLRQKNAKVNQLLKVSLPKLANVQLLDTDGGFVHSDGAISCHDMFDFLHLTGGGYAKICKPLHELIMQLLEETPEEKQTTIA
Apaf-1 inh – blocks human Apaf-1 apoptosome activity. O14727. reconstituted apoptosome caspase-3 activity, DEVD-Rh110 fluorescence. inhibition, % at 20 µM. actives 0.71% (n = 330,000). AID 489030; active = inhibition of at least 40% at 20 µM;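 note: plate controls were DMSO wells for no effect and DEVD-CHO caspase inhibitor wells for full effect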
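Material: reconstituted apoptosome with Apaf-1, cytochrome c, caspase-9, procaspase-3, dATP; medium: pH 7.5 Hepes buffer with CHAPS, BSA, DTT; also added: cytochrome c and DEVD-Rh110 substrate; timing: 30 min plus 50 min, RT; signal: Rh110 fluorescence intensity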
pPAFAH FP inh – inhibitors of human plasma PAF acetylhydrolase (pPAFAH); recombinant pPAFAH, FP-rhodamine probe fluorescence polarization; Q13093; actives 1.5% (n = 330,000); inhibition, % at 3.39 µM;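 active = inhibition above the mean inhibition across the screen plus 3 SD, cut at about 25% in these data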;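 note: inhibitors block binding of the rhodamine activity-based probe so polarization drops; 0% = enzyme with DMSO and 100% = wells lacking pPAFAH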
Target sequence (Q13093 whole entry, looked up): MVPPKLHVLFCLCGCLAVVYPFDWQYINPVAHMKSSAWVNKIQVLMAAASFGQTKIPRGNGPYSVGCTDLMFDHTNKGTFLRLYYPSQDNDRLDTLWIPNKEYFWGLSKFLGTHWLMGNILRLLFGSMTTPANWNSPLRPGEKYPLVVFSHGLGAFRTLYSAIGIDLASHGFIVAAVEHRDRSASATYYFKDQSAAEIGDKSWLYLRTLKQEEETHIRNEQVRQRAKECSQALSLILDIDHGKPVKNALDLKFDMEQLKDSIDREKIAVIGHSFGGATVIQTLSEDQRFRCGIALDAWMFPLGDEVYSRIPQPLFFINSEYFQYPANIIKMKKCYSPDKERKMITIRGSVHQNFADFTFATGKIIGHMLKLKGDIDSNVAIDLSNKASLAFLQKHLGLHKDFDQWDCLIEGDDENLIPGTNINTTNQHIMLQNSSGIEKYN
PAFAH2 inh – inhibitors of human PAFAH2. recombinant PAFAH2, FP-rhodamine activity probe, fluorescence polarization. inhibition, % at 3.39 µM. actives 0.99% (n = 340,000);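 active = inhibition above the mean over all tested compounds plus 3 SD, cut at about 30% in these data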;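 note: inhibitors block probe labeling of enzyme so polarization drops; 0% = enzyme with DMSO and 100% = wells lacking PAFAH2 protein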
PAFAH1B3 inh – inhibitors of human PAFAH1B3 | Q15102 | recombinant PAFAH1B3, FP-rhodamine probe, fluorescence polarization | inhibition, % at 3.39 µM | actives 0.28% (n = 340,000) | AID 492972;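 active = inhibition above the screen-wide average of all tested compounds plus 3 SD, cut at about 25% in these data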;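 note: 0% = enzyme with DMSO only and 100% = wells lacking PAFAH1B3 protein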
Apaf-1 inh conf2 – Apaf-1 inhibition, single-dose confirmed | AID 504614 | inhibition, % at 20 µM | actives 25% (n = 1,800) | reconstituted apoptosome, caspase-3 DEVD-Rh110 fluorescence | shares compounds with Apaf-1 inh;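 active = mean inhibition of at least 40% at 20 µM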;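 note: plate controls were DMSO wells for no effect and DEVD-CHO caspase inhibitor control wells for full effect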
Rh110 interf inh – interferes with Rh110 fluorescence, flagging false Apaf-1 inhibitors; shares compounds with Apaf-1 inh; Rh110 fluorescence interference, quenched caspase reaction; activation (fluorescence interference), % at 20 µM; 1,800 tested, under 10 active; AID 504615;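 active = signal rise of 40% or more at 20 µM, treated as a fluorescence artifact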
Starred values were filed as active, the others as inactive; · = no result shown. Hits are enriched below; roughly 3.1% of the tested compounds scored in any of these assays.

SMILES	PAFAH1B2 inh	Apaf-1 inh	pPAFAH FP inh	PAFAH2 inh	PAFAH1B3 inh	Apaf-1 inh conf2	Rh110 interf inh
CCOC(=O)N1CCN(C(=O)C(=O)c2cn(CC(=O)N3CCCCCC3)c3ccccc23)CC1	3.4	5.7	-3.9	-8.1	4.2	·	·
Cc1ccc2c(c1)c1cccc3c1n2CCN3CCC(N)=O	1.0	51.3*	20.3	4.5	1.5	21.7	11.0
CCCCCCOC(=O)C(C#N)c1nc2ccccc2nc1N1CCN(CC)CC1 (stereo not drawn)	3.4	41.7*	11.1	-0.6	0.3	28.1	9.5
CN(C)c1cccc2cccc(N(C)C)c12	0.0	89.4*	3.7	11.9	8.6	19.4	-2.9
OC(c1cc(C(F)(F)F)nc2c(C(F)(F)F)cccc12)C1CCCCN1 (stereo not drawn)	-0.8	48.2*	-0.5	-5.4	2.5	27.1	1.6
CCN(CC)C(=O)COc1coc(CN2CCN(c3ccccc3)CC2)cc1=O	-1.9	-1.6	-0.3	0.8	2.3	·	·
N/C(=N\OC(=O)C1CCCCC1)c1ccc(Br)cc1	6.0	15.6	-1.7	3.4	13.7	·	·
O=C(COC(=O)CCC(=O)c1cccs1)NCCc1ccccc1	2.0	1.4	2.6	9.2	5.1	·	·
OC(CNC1CCCc2ccccc21)COc1ccc2ccccc2c1 (stereo not drawn)	3.0	47.2*	1.0	-5.2	10.9	14.7	13.7
COc1ccc(C[C@H]2CN3C(=NC[C@@H]3C(C)C)N2CCNC(=O)c2ccc(C)c(Br)c2)cc1	-4.0	46.6*	-10.8	-2.3	3.4	10.9	7.7
N#Cc1ccccc1OCC(=O)Nc1c(C(=O)C2CC2)oc2ccccc12	3.0	23.7	3.5	11.9	4.0	·	·
CSc1nncc(/C(C)=N\Nc2cccc(C)c2)n1	4.6	60.5*	-5.6	-2.0	7.0	10.4	-4.5
O=C(COc1ccc2c(-c3ccccc3)cc(=O)oc2c1)Nc1cccnc1	5.7	0.9	0.1	7.0	11.0	·	·
COc1ccc(-c2cc(=O)n(CCC#N)[nH]2)cc1	1.1	94.3*	-0.5	-4.8	-0.8	7.2	-5.8
O=C(N1CCCC1)C12CC3CC(CC(C3)C1)C2	8.3	2.5	-5.2	3.0	-3.3	·	·
Oc1cccc2c(NC(=S)Nc3ccc(SC(F)F)cc3)cccc12	5.1	53.2*	12.2	2.0	7.6	12.4	0.5
C[C@H](CO)N1C[C@H](C)[C@@H](CN(C)S(=O)(=O)c2ccc(F)cc2)Oc2ccc(NC(=O)C3CCCCC3)cc2C1=O	0.1	22.6	-3.1	4.5	5.3	·	·
CCOc1ccc(S(=O)(=O)Nc2cccc(C(=O)N(C)CC(=O)Nc3ccc(OC)cc3)c2)cc1	-0.8	·	·	-3.2	2.5	·	·
Cc1nc2sccn2c(=O)c1CCN1CCC(=C(c2ccc(F)cc2)c2ccc(F)cc2)CC1	9.7	42.3*	9.7	0.9	2.1	18.8	8.5
CN(C(=O)CSc1nnnn1-c1ccc(O)cc1)C1CCCCC1	7.3	-1.3	4.0	6.8	8.3	·	·
Nc1cc(=O)[nH]c(SCC(=O)Nc2cc(S(=O)(=O)N3CCCCC3)ccc2Cl)n1	1.2	12.8	2.1	-3.7	9.5	·	·
CN(C)c1ccc(NC(=O)Oc2ccccc2)cc1	4.0	48.3*	19.1	8.1	-1.4	11.1	2.7
CCc1nnc(NC(=O)c2ccc(S(=O)(=O)N3CCCCC3)cc2)s1	6.7	54.7*	4.4	16.4	-1.8	15.9	2.3
Cc1ccc(S(=O)(=O)N2CCN(C)CC2)cc1C	6.3	-7.0	-2.0	-5.2	2.9	·	·
CSc1nncc(/C(C)=N\Nc2ccccc2)n1	2.5	70.4*	2.8	7.4	3.0	7.8	-7.0
SMILES	PAFAH1B2 inh	Apaf-1 inh	pPAFAH FP inh	PAFAH2 inh	PAFAH1B3 inh	Apaf-1 inh conf2	Rh110 interf inh
CC/C(=N/Nc1ccccc1C)c1cnnc(SC)n1	-1.7	40.7*	1.7	-2.7	2.1	2.1	-7.9
Cc1cc(C)n(-c2ccc(C(=O)OCC(=O)Nc3ccccc3[N+](=O)[O-])cc2)n1	2.2	0.0	16.6	11.4	2.2	·	·
Cc1ccc(-c2cc(C(=O)NCCCN3CCOCC3)c3ccc(Cl)c(C)c3n2)cc1	-5.9	55.5*	3.7	-5.4	-3.5	24.3	11.3
CCC(Sc1nc(C)cc(C)n1)C(=O)Nc1nccs1 (stereo not drawn)	4.7	1.7	-4.5	-0.9	6.6	·	·
Cc1ccc(S(=O)(=O)N2CCN(C(=O)COC(=O)c3ccc([N+](=O)[O-])o3)CC2)c(C)c1	4.7	59.3*	6.9	6.2	2.9	21.7	7.9
CSc1ccc(S(=O)(=O)NCC(=O)OCC(=O)NCc2cccs2)cc1[N+](=O)[O-]	-2.4	3.0	8.8	7.4	1.3	·	·
CCOC(=O)c1ccc(NC(=O)N2CCc3ccccc3C2)cc1	3.8	7.2	5.3	0.8	0.3	·	·
CCOc1ccc(NC(=O)c2c[nH]n3c(=O)cc(C4CCN(C(=O)OC(C)(C)C)CC4)nc23)cc1	7.5	40.4*	23.8	15.2	9.1	26.0	3.8
NC1=NC[C@@H](Cc2ccc(O)cc2)N1CCCCC1CCCCC1	-0.4	50.9*	5.0	-3.0	7.0	4.3	10.7
C/C=C(\C)C(=O)NCCN1C2=NC[C@@H](Cc3ccccc3)N2C[C@@H]1Cc1ccc(OC)cc1	7.0	40.1*	-2.9	1.6	5.0	8.8	8.3
O=C1NC(=O)C2(CCCC2C(=O)O)N1 (stereo not drawn)	7.5	·	·	3.2	0.5	·	·
CCc1cccc(NC(=O)CCNS(=O)(=O)c2ccc3c(c2)oc(=O)n3C)c1	6.0	-0.8	2.6	2.7	5.9	·	·
CCC1C(=O)N=C(SCC(=O)Nc2nc3ccccc3s2)NC1=O (stereo not drawn)	2.2	69.6*	6.0	-2.1	-5.2	2.0	8.8
Cc1[nH]n(-c2ccccc2)c(=O)c1/C=N/N(C)c1ccccc1	3.2	79.8*	-1.4	-6.9	3.2	14.6	-2.2
Cc1cc(=O)[nH]c(SCc2ccccc2)n1	0.2	-7.8	-1.5	2.8	4.9	·	·
Fc1ccc(-[n+]2nc(Nc3ccccc3)sc2-c2c3ccccc3cc3ccccc23)cc1	-3.9	42.5*	26.3*	5.2	12.1	14.7	4.4
COc1ccc(NC(=O)CN(C)C(=O)c2ccc3[nH]c4c(c3c2)CC(C)CC4)cc1 (stereo not drawn)	17.6	23.3	1.2	13.1	-2.9	·	·
